Compound activity (PubChem)
Myeloid diff 2: myeloid differentiation induction; calls only at 10 µM; AID 624256; ER-HoxA9 myeloid progenitors, lysozyme-GFP differentiation, flow cytometry; 360,000 compounds, 1% hits;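 active means normalized GFP-positive differentiation at or above the plate's own cutoff, the solvent-only control mean plus 3 SD; inconclusive means no clear call, values can overlap the other calls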;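 further: cells exposed to compound for four days before flow analysis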
NadD inh: inhibitors of Staphylococcus aureus NadD | purified NadD enzyme, colorimetric absorbance read-out | inhibition, % at 20 µM | 360,000 compounds, 0.78% hits; in the data active means inhibition above about 26%
PP1 counter: counter-screen for PP5 inhibitors: inhibitors of human PP1-alpha | 320,000 compounds, 0.9% hits | P62136 | purified PP1alpha, OMFP fluorescence | inhibition, % at 6.7 µM;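 active means inhibition above the mean inhibition of all tested compounds plus 3 SD, computed separately for each screening campaign, cut at about 15% in these data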
HCV core dimer: HCV core protein dimerization inhibition. TR-FRET GST/Flag-core106 dimerization, 1536-well. inhibition, % at 5 µM. 300,000 compounds, 0.33% hits;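 active means inhibition above the mean of all tested compounds plus 3 SD, set per screening campaign, cut at about 45% in these data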
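System: GST-tagged and Flag-tagged HCV core protein residues 1-106 / Input: core106 proteins, GST 13.5 nM and Flag 17 nM / Buffer or medium: KF-containing HEPES buffer, pH 7.45, DTT, CHAPS, BSA / Probe or stimulus: Eu-anti-GST and XL665-anti-Flag labelled anti-tag antibodies / Schedule: 4 h, 22.5 °C incubation / Technique: TR-FRET 671 and 617 nm emission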
PP5 primary: inhibitors of human protein phosphatase 5 (PP5) | purified PP5c, OMFP substrate fluorescence | inhibition, % at 6.7 µM | 320,000 compounds, 0.18% hits;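 active means inhibition above the campaign's mean inhibition across all tested compounds plus 3 SD, cut at about 9.5% in these data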;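 further: 0% = DMSO only and 100% = 100 µM cantharidin control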
Target sequence (P53041 whole entry, looked up): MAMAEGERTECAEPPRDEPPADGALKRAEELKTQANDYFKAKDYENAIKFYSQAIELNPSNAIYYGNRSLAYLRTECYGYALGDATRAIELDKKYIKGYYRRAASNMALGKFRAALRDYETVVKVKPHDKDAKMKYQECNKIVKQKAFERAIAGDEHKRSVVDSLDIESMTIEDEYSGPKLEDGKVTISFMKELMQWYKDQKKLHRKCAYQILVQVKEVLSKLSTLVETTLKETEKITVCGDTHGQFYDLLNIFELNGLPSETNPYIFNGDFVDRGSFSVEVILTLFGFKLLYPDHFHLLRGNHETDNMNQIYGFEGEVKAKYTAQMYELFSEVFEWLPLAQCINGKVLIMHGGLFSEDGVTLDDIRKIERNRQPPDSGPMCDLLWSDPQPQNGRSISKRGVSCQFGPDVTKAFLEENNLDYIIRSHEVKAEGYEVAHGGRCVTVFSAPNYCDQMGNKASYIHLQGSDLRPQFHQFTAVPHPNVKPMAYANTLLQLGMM
CTSL1 counter: cathepsin L1 inhibition, PFM18AAP counter-screen; recombinant F. hepatica cathepsin L1, Z-Leu-Arg-MCA fluorescence; inhibition, % at 5.96 µM; 300,000 compounds, 0.49% hits;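 active means inhibition above the mean of all tested compounds plus 3 SD, set per screening campaign, cut at about 17% in these data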;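 further: 0% = plate median of test compound wells and 100% = 1 µM Z-Phe-Ala-diazomethylketone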
PP1 confirm: human PP1 phosphatase inhibition, confirmation. inhibition, % at 6.7 µM. shares compounds with PP1 counter. purified PP1alpha, OMFP substrate fluorescence. AID 2358. 1,900 compounds, 52% hits;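 active means mean PP1 inhibition above a set limit taken from the earlier primary screen, cut at about 15% in these data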
PP5 counter: PP5 phosphatase inhibition, counter-screen for PP1 inhibitors. shares compounds with PP1 counter. purified PP5c, OMFP fluorescence. inhibition, % at 6.7 µM. 1,900 compounds, 4% hits;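 active means mean PP5 inhibition over triplicate wells above about 9.5% taken from the earlier PP1 screen, limit read from the data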
Active calls of the source: *; i = inactive; ? = inconclusive; / = no result shown. A selection: hits, their analogues and other compounds. The true share with any hit is near 3.1%.

SMILES	Myeloid diff 2	NadD inh	PP1 counter	HCV core dimer	PP5 primary	CTSL1 counter	PP1 confirm	PP5 counter
O=C(O)CCCN1C(=O)/C(=C/c2ccc(-c3nc4ccccc4s3)o2)SC1=S	/	11	-3	25	2	2	/	/
O=C(C(=O)N1CCN(c2ccccc2)CC1)c1cn(CC(=O)N2CCCCCC2)c2ccccc12	i	2	4	8	4	1	/	/
Cc1ccc(NC(=O)Cn2nc(C(=O)Nc3ccc(C)cc3)ccc2=O)cc1	i	18	21*	33	1	1	22*	-3
O=C(NN=Cc1ccc(O)cc1)C(=O)NN=Cc1ccc(O)cc1	i	0	/	/	/	/	/	/
COc1cccc(NC(=O)COC(=O)c2c(NC(C)=O)sc(C)c2C)c1	i	-3	18*	/	1	/	21*	3
Cc1ccc(CNC(=O)C2CSC3(C)CCC(=O)N23)cc1 (stereo not given)	i	-3	/	/	/	/	/	/
Cc1cc(C)c2nc(NNC(=O)c3ccc(S(=O)(=O)N4CCCC(C)C4)cc3)sc2c1 (stereo not given)	?	15	21*	16	4	1	24*	3
O=C(Nc1nc(-c2ccccn2)cs1)C1COc2ccccc2O1 (stereo not given)	i	4	29*	0	6	1	41*	-1
Cc1ccc(-c2nc(C)sc2CC(=O)OCC(=O)Nc2ccc(F)c(Cl)c2)cc1	i	-7	7	0	1	0	/	/
CC(=O)NC(c1ccccc1)c1cc(Cl)c2cccnc2c1O (stereo not given)	?	1	14	-3	5	0	/	/
Cc1[nH]c(=O)[nH]c(=O)c1CSc1nnc(CCCCCNC(=O)OC(C)(C)C)o1	i	-7	23*	0	1	0	-3	-3
Cc1ccc(NC2=C(Cl)C(=O)c3ccccc3C2=O)cc1	i	-1	1	-25	1	5	/	/
Cc1ccc(C(=O)N2CCN(c3ccccc3)CC2)cc1C	i	-6	32*	2	0	5	0	-2
COc1ccc(Cl)cc1NC(=O)CC(=O)Nc1cc(Cl)ccc1OC	i	-8	-5	2	0	0	/	/
O=C(COC(=O)c1ccccc1)c1ccc(S(=O)(=O)N2CCCCC2)cc1	i	-1	/	/	/	/	/	/
CC(=O)c1ccc(NC(=O)c2ccc(NC(=O)c3ccco3)cc2)cc1	i	7	10	9	1	-2	/	/
CC1(C)O[C@@H]2C[C@H]3[C@@H]4C[C@H](F)C5=CC(=O)C=C[C@]5(C)[C@H]4[C@@H](O)C[C@]3(C)[C@]2(C(=O)CO)O1	?	0	-2	-7	2	-1	/	/
CCCN(CCC)CCNC(=O)c1cc2c(-c3ccc(Cl)cc3)nn(C)c2s1	?	-14	8	0	-2	2	/	/
O=C(OCc1cccc([N+](=O)[O-])c1)c1ccc[nH]c1=O	i	-5	-1	6	2	-1	/	/
Cc1ccc(-n2nc(C(=O)O)cc2-c2ccccc2)cc1	i	0	33*	3	-1	-3	31*	-4
O=[N+]([O-])c1cc(Br)c(O)c(/C=N/Nc2nnnn2-c2cccc3ccccc23)c1	i	15	21*	7	8	5	23*	-4
COc1ccc2[nH]c3c(=O)n(CCCCC(=O)N4CCCC4)c(=S)[nH]c3c2c1	i	0	36*	9	2	-5	33*	1
COc1cc(-c2cnc3c(NC=O)cc(-c4cccc(C(F)(F)F)c4)cn23)cc(OC)c1OC	/	6	/	/	/	/	/	/
COc1ccc(CCNC(=O)CCC(=O)Nc2ccccc2[N+](=O)[O-])cc1OC	i	-4	10	-18	7	5	/	/
COc1ccc(OC)c(NC(=O)CSc2nnc(CCCO)n2-c2ccccc2)c1	i	-2	21*	-1	0	-3	-4	-2
SMILES	Myeloid diff 2	NadD inh	PP1 counter	HCV core dimer	PP5 primary	CTSL1 counter	PP1 confirm	PP5 counter
COCCN1C(=O)CCC1(C)C(=O)Nc1ccc2ccccc2c1 (stereo not given)	i	-2	/	/	/	/	/	/
O=C(O)c1ccc2ncsc2c1	i	8	19*	-2	4	-5	37*	1
CN(C)c1ccc(C2CNC(c3ccc(Cl)c([N+](=O)[O-])c3)c3[nH]c4ccccc4c32)cc1 (stereo not given)	i	22	21*	13	4	-6	17*	0
Cc1cccc(C)c1-n1cccc1/C=C1\SC(=S)N(c2cccc(C(=O)O)c2)C1=O	i	29	22*	7	4	-1	23*	4
CCN(CC)c1ccc(C(=O)NNC(=O)CCNC(=O)c2ccccc2)cc1	i	-5	-1	/	-1	/	/	/
Cc1ccc(CNC(=O)c2ccc(N3CCC4(CC3)CC(c3ccccc3)=NO4)c(NC(=O)c3ccco3)c2)cc1	?	28	20*	42	3	2	16*	-2
Cc1cc(C)c2cccc(NC(=S)NC(=O)c3ccccc3)c2n1	i	-2	2	5	0	1	/	/
COc1ccccc1CNC(=O)CS(=O)(=O)c1ccc(C)cc1	i	4	-3	-4	-3	2	/	/
COC(=O)c1sc2ccccc2c1NC(=O)c1ccc(S(=O)(=O)N2CCCC(C)C2)cc1 (stereo not given)	i	9	-1	5	1	1	/	/
Nc1cccc(Nc2nc(OC(C(F)(F)F)C(F)(F)F)nc(OC(C(F)(F)F)C(F)(F)F)n2)c1	i	-4	18*	-1	19*	7	16*	15*
O=C1NC2=C(C(=O)CCC2)C(c2cccc([N+](=O)[O-])c2)N1 (stereo not given)	i	-4	/	/	/	/	/	/
COc1cccc(/C=C/c2ccc3cccc(O)c3n2)c1	i	5	19*	3	0	4	19*	-1
O=C(Oc1ccc(/C=N/Nc2ccccc2)cc1)c1ccccc1	i	10	21*	15	2	4	8	-3
Cc1ccc(C)c(CSc2ccc3nnc(-c4ccccn4)n3n2)c1	i	15	22*	12	0	-1	13	-4
COc1ccc(C(=O)NNC(=O)c2ccccn2)cc1	i	-1	-2	-1	1	-1	/	/
CCOC(=O)c1cnc(-n2nc(C)cc2C)nc1NNc1ncc(-c2ccccc2)cn1	/	/	23*	5	3	1	22*	-2
c1ccc(-c2c(-c3ccccc3)n(Cc3ccco3)c3ncnc(NCCCn4ccnc4)c23)cc1	i	27	24*	4	4	4	15	3
O=C(c1ccccc1)c1nn(-c2ccccc2)c2nnc(Cc3ccccc3)c(=O)n12	i	8	12	23	2	0	/	/
O=c1cc(-c2ccccc2)cc(-c2ccccc2)n1O	i	10	20*	0	0	1	13	-3
